We go through one molecule from publication PMC11000255 (Journal of the American Chemical Society, 2024).

Like-named read-outs stand apart in the source and are kept apart here. Bounds are passed on as bounds.

Assay [1] addresses kynurenine-oxoglutarate transaminase 3 (KYAT3) (Homo sapiens, UniProt Q6YP21). As to the kind of experiment: TMT18plex lysine ligandability profiling, KYAT3. The assay is classed as binding. The conditions noted are these: 100 μM, 8 h, breast cancer cells. In outline: (§1)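 Live MDA-MB-231 or MDA-MB-436 breast cancer cells were exposed to the test compound (100 µM, 8 h) or DMSO vehicle. Lysates (soluble and insoluble fractions) were chased with a desthiobiotin-tagged lysine-specific STP ester probe, trypsin-digested, streptavidin-enriched and quantified by TMTpro-18plex. Lysines had to be quantified in all biological triplicates and TMT channels. A lysine counted as liganded at ≥60% loss of probe enrichment relative to DMSO.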

The target of the next assay is nucleostemin (GNL3) (Homo sapiens, UniProt Q9BVP2). As to the kind of experiment: TMT18plex lysine ligandability profiling, GNL3. The class given is binding. As to conditions: 100 μM, 8 h, breast cancer cells. The procedure, abridged:
as §1

The next assay concerns the target T1, ABHD12 (Homo sapiens, UniProt Q8N2K0).
T1 sequence (Q8N2K0 1-398): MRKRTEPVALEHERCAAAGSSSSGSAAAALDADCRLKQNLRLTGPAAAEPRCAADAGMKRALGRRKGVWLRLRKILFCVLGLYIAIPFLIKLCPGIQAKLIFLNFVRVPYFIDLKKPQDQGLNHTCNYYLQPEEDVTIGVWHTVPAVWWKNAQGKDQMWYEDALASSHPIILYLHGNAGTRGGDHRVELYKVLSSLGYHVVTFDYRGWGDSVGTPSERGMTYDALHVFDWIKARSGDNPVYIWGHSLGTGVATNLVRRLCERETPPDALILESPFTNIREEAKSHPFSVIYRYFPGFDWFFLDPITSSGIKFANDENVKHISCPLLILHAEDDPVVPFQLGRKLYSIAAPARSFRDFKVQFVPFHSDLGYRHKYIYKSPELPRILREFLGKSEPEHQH
Put plainly: TMT18plex lysine ligandability profiling, ABHD12. The assay is classed as binding. As to conditions: both MDA-MB-231 and MDA-MB-436 cell lines. The procedure, abridged:
as §1

The target in a further assay is PFKL (Homo sapiens, UniProt P17858). Put plainly: TMT18plex lysine ligandability profiling, PFKL. The assay is classed as binding. As to conditions: 100 μM, 8 h, breast cancer cells.
Another assay deals with PFKP (Homo sapiens, UniProt Q01813). As to the kind of experiment: TMT18plex lysine ligandability profiling, PFKP. The class given is binding. The conditions noted are these: 100 μM, 8 h, breast cancer cells. The procedure, abridged: as §1
A further assay addresses T2, WT-ABHD12 (Homo sapiens, UniProt Q8N2K0).
T2 sequence (Q8N2K0 1-398): T1 sequence (Q8N2K0 1-398)
Put plainly: LC/MS-based LPS hydrolysis assay, WT-ABHD12 in HEK293T cell lysates. The assay is classed as biochemical. As to conditions: read-out: apparent IC50, inhibition of LPS hydrolysis activity; WT-ABHD12. In outline:
(§2)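 Recombinant ABHD12 (WT, S246A and K373 mutants) was expressed in HEK293T cells and used as cell lysate. Lysate was preincubated with the test compound (single-point 100 µM, or a dose series; 1 h, 37 °C), then given 17:1 LPS substrate (100 µM, 20 min, 37 °C).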

For the next assay, the target named is K373R-ABHD12 (Homo sapiens, UniProt Q8N2K0, K373R). As to the kind of experiment: LC/MS-based LPS hydrolysis assay, K373R-ABHD12 in HEK293T cell lysates. As to conditions: read-out: IC50, inhibition of LPS hydrolysis activity; K373R-ABHD12 mutant. The assay is classed as biochemical. The procedure, abridged:
as §2

The test system of another assay is MDA-MB-231 cells. Put plainly: untargeted lipidomics profiling of treated cells. As to conditions: 100 μM, 8 h. The assay is classed as cell-based, human.
The target of another assay is WT-PFKL (Homo sapiens, UniProt P17858). Put plainly: enzyme-coupled F6P phosphorylation assay, WT-PFKL in HEK293T cell lysates. The class given is biochemical. As to conditions: read-out: apparent IC50, inhibition of PFKL activity.
The next assay concerns the target K681R-PFKL (Homo sapiens, UniProt P17858, K681R). Put plainly: enzyme-coupled F6P phosphorylation assay, K681R-PFKL. The class given is biochemical. As to conditions: read-out: IC50, inhibition of PFKL activity.
The target of a further assay is K677R-PFKL (Homo sapiens, UniProt P17858, K677R). Put plainly: enzyme-coupled F6P phosphorylation assay, K677R-PFKL. The assay is classed as biochemical. The conditions noted are these: read-out: IC50, inhibition of PFKL activity.
A further assay deals with K677R/K681R-PFKL (Homo sapiens, UniProt P17858, K677R/K681R). Put plainly: enzyme-coupled F6P phosphorylation assay, K677R/K681R-PFKL double mutant. The conditions noted are these: read-out: IC50, inhibition of PFKL activity. The class given is biochemical.
A further assay has as its target K677R/K681R/K315R-PFKL (Homo sapiens, UniProt P17858, K315R/K677R/K681R). Put plainly: enzyme-coupled F6P phosphorylation assay, K677R/K681R/K315R-PFKL triple mutant. The class given is biochemical. As to conditions: read-out: IC50, inhibition of PFKL activity.
For assay [2], the target named is T3, WT-PFKP (Homo sapiens, UniProt Q01813).
T3 sequence (Q01813 1-784): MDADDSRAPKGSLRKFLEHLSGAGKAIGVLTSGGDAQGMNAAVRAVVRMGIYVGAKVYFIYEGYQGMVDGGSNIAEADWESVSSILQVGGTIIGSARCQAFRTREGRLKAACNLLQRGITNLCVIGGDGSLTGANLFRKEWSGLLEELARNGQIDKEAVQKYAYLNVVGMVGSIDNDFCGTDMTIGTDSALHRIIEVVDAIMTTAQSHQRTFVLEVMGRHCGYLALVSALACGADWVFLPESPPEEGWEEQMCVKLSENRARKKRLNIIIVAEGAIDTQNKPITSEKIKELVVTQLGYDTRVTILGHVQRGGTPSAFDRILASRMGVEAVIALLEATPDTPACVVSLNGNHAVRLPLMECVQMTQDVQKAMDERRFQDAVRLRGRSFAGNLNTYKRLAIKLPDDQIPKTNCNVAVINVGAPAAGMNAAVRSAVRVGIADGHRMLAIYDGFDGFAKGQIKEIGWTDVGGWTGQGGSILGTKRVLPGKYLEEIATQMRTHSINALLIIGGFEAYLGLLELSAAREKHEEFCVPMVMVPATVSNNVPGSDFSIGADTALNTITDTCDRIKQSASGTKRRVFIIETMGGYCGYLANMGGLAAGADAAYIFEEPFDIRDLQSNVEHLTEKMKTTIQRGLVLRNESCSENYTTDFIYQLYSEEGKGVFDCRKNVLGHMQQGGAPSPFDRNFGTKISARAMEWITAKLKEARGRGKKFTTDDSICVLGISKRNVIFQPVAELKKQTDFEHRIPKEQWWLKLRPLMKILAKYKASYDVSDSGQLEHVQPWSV
The class given is binding.

The target in assay [3] is T3, WT-PFKP. As to the kind of experiment: F6P phosphorylation assay, WT-PFKP in HEK293T cell lysates. The class given is biochemical. The conditions noted are these: read-out: IC50, inhibition of PFKP activity.
A further assay addresses K688R-PFKP (Homo sapiens, UniProt Q01813, K688R). Put plainly: F6P phosphorylation assay, K688R-PFKP in HEK293T cell lysates. The assay is classed as biochemical. As to conditions: read-out: IC50, inhibition of PFKP activity; K688R-PFKP variant.

Chain of PFKL (P17858 whole entry): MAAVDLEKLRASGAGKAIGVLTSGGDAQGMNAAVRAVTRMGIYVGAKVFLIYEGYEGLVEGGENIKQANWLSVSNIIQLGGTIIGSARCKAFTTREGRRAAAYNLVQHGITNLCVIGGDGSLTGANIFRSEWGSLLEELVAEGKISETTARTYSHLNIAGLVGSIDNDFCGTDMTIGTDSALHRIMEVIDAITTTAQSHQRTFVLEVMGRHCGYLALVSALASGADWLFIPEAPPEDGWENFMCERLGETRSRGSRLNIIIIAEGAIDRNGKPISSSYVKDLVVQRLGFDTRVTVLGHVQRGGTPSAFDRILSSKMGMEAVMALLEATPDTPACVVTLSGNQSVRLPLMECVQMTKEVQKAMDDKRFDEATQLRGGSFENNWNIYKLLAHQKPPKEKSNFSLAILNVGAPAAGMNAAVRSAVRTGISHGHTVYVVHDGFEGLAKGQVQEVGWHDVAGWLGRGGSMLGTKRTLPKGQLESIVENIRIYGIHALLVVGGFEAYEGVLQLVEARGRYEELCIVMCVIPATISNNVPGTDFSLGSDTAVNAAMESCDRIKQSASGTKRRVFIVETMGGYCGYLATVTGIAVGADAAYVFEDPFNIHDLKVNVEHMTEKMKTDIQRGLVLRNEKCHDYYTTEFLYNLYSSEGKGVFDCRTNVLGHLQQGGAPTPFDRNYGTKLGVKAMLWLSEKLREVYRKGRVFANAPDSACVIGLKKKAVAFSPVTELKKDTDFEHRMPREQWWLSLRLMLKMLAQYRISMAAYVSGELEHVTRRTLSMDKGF
Chain of nucleostemin (GNL3) (Q9BVP2 whole entry): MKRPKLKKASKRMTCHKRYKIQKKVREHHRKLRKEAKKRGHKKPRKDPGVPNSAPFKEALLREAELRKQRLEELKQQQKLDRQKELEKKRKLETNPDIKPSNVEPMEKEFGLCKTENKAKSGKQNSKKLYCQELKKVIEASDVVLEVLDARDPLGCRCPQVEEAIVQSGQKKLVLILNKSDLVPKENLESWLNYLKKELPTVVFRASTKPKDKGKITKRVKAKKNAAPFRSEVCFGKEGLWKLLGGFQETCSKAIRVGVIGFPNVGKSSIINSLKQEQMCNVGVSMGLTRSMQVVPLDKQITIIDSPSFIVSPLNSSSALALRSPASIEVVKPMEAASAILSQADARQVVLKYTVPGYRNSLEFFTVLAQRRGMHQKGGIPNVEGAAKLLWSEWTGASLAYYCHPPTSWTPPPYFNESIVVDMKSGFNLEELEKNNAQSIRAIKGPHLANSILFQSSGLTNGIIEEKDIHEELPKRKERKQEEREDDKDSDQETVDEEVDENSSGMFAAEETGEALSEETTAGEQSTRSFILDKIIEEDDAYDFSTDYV
Chain of K677R-PFKL (P17858 whole entry K677R): as the sequence (P17858 whole entry) above, with K677R counted along it
Chain of WT-PFKL (P17858 whole entry): as the sequence (P17858 whole entry) above
Chain of K373R-ABHD12 (Q8N2K0 whole entry K373R): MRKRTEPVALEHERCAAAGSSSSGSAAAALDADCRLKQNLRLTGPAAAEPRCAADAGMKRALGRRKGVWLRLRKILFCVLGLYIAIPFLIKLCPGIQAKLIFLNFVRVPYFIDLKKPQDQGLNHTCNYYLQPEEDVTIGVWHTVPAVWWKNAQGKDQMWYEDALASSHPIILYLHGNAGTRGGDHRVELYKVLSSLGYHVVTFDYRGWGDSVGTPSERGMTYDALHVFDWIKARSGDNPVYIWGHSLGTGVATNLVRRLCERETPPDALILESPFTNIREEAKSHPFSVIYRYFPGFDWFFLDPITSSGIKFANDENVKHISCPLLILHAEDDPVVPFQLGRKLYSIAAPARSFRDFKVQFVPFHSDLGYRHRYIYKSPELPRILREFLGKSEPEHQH
Chain of K688R-PFKP (Q01813 whole entry K688R): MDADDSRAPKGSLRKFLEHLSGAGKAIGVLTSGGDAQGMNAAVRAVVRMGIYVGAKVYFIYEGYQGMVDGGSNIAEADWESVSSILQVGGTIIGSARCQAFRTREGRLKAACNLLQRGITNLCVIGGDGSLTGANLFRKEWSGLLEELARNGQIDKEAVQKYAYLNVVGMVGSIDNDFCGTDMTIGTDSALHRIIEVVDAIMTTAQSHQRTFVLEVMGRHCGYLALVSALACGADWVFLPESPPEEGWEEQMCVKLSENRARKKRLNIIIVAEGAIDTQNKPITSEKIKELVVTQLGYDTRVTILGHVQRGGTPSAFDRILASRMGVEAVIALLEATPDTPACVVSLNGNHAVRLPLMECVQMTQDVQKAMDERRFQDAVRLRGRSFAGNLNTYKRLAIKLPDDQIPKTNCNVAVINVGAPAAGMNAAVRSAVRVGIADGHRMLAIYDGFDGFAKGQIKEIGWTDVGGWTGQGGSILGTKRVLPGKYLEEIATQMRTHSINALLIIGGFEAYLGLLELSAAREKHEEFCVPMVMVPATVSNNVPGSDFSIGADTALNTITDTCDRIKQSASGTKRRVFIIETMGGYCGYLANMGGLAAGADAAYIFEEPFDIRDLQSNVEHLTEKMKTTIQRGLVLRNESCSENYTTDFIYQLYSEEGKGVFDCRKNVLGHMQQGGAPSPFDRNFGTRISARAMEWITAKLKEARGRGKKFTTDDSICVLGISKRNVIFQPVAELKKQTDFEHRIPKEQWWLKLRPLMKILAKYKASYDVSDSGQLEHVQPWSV
Chain of K677R/K681R/K315R-PFKL (P17858 whole entry K315R/K677R/K681R): as the sequence (P17858 whole entry) above, with K315R, K677R, K681R counted along it
Chain of K677R/K681R-PFKL (P17858 whole entry K677R/K681R): as the sequence (P17858 whole entry) above, with K677R, K681R counted along it
Chain of kynurenine-oxoglutarate transaminase 3 (KYAT3) (Q6YP21 whole entry): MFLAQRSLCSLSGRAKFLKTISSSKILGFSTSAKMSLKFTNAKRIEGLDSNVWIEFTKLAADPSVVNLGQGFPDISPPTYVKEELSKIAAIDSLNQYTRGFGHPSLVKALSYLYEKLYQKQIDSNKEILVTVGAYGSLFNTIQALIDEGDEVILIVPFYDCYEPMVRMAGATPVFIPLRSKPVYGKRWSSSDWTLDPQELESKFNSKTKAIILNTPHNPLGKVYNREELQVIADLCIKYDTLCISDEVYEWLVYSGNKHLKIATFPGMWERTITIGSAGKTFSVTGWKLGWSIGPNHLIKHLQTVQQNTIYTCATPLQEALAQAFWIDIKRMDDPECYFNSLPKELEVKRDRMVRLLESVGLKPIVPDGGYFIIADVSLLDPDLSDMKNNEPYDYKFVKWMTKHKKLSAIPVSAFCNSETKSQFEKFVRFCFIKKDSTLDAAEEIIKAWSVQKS
Chain of K681R-PFKL (P17858 whole entry K681R): as the sequence (P17858 whole entry) above, with K681R counted along it

Take `CC1(C)[C@@H]2C[C@H]3[C@H](c4ccccc4)c4c(O)c(C=O)c(O)c(C=O)c4O[C@@]3(C)[C@H]1C2` [(−)-guadial B]: the “ligandability of K330 in KYAT3” value in assay [1] was determined as 28%. Also, the “ligandability of K20 in GNL3” value at nucleostemin (GNL3) was determined as 74%. The “ligandability of K373 in ABHD12” value at ABHD12 came to 66%. Moreover, the “ligandability of K677 in PFKL” value on PFKL is on record as 65%. Further, the “ligandability of K681 in PFKL” value on PFKL turned out to be 60%. Besides, at PFKP, the “ligandability of K688 in PFKP” value is given as 60%. Moreover, the IC50 (in general, the concentration at which inhibition is half-maximal) is 18.1 µM on WT-ABHD12; over 100 µM at K373R-ABHD12; 4.6 µM at WT-PFKL; 7 µM at K681R-PFKL; 8.6 µM on K677R-PFKL; 78.5 µM at K677R/K681R-PFKL. Moreover, the IC50 was over 100 µM on K677R/K681R/K315R-PFKL; 13.8 µM on WT-PFKP [2] (read-out: apparent IC50, blockade of P1 probe labeling, WT-PFKP); 3.8 µM on WT-PFKP [3]; over 100 µM at K688R-PFKP. Moreover, in the assay on MDA-MB-231 cells, the “levels of monoacylglycerophosphoserine LPS(18:0)” value was “significantly elevated levels”. Besides, the “levels of stearic acid FA(18:0)” value in the assay with MDA-MB-231 cells was “concurrent reduction”. The “fold reduction in potency versus enantiomer (+)-guadial B” value on WT-PFKP [2] (P1 probe labeling blockade) is listed as about 10 fold.
